The source made the active and inactive calls. No cut-off for these calls is given here.
Key:
BAEC [1] = test: Inhibition of angiogenesis in BAEC assessed as inhibition of endothelial tube formation at 0.2 mM after 24 hrs; format: functional; conditions: Bos taurus
In short: (§1)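 BAECs were pretreated with compound for 24 h, then resuspended at 3×10⁴ cells/0.1 ml in RPMI 1640 with 10 ng/ml bFGF plus compound; controls received bFGF alone. Cells were layered on polymerised growth-factor-reduced Matrigel and incubated for 8 h at 37 °C in 5% CO₂. Tubes were counted by light microscopy in at least five fields and averaged. Each compound was tested at least twice.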

[2] = (§2) Inhibition of Bacillus stearothermophilus alpha glucosidase; parameters: species or system Geobacillus stearothermophilus
BAEC [3] = test: Increase in FITC-labeled concanavalin A binding to BAEC at 50 uM after 24 hrs by flow cytometer; format: functional; conditions: Bos taurus
In short: (§3)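 Cultured BAECs were exposed to compound (50 µM) for 24 h, harvested and washed in DPBS. About 5×10⁵ cells were incubated in DPBS/1% BSA with 2 µg/mL FITC-labelled Con A or L-PHA for 1 h at 4 °C, washed twice, and fluorescence histograms were recorded by FACS. Each experiment was done at least twice.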

BAEC [4] = test: Decrease in FITC-labeled phytohemagglutininin-L binding to BAEC at 50 uM after 24 hrs by flow cytometer; format: functional, cell-based; conditions: Bos taurus; in short: as §3
[5] = Growth inhibition of BAEC after 48 hrs by MTT assay; parameters: species or system Bos taurus; conditions: cattle
In short: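 BAECs (3×10³ per well) were seeded overnight in RPMI 1640 with 10% FBS, then given compounds at 10⁻⁶–10⁻³ M for 48 h. MTT was added to a final 0.5 mg/mL for 3 h at 37 °C. Formazan was dissolved in DMSO and read at 570 nm. Samples were run in quadruplicate, with at least two independent experiments.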

Bos taurus [6] = species: Bos taurus; test: Inhibition of ERK1/2 phosphorylation in BAEC at 100 uM after 24 hrs by Western blot
In short: (§4)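 BAECs were treated at 0, 100 or 200 µM for 24 h, then lysed in RIPA buffer with protease inhibitors. Protein was quantified by micro-BCA. Lysates were separated by SDS–PAGE and transferred to PVDF, then probed overnight at 4 °C with antibodies to cyclin D1, ERK, phospho-ERK and β-actin (loading control). Detection used HRP secondaries and ECL. Experiments were repeated at least twice.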

BAEC [7] = test: Inhibition of stress fiber assembly in BAEC by fluorescence staining with FITC phalloidin; format: functional, cell-based; conditions: Bos taurus
In short: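 BAECs were grown overnight on glass coverslips, then exposed to compound for 24 h. Cells were fixed in 4% paraformaldehyde, permeabilised with 0.1% Triton X-100 and blocked with 1% BSA. F-actin was stained with FITC-phalloidin (2 µg/ml, 30 min) and imaged by confocal microscopy at 40× oil. Experiments were repeated at least twice.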

BAEC [8] = test: Inhibition of ERK1/2 levels in BAEC at 100 uM after 24 hrs by Western blot; format: functional, cell-based; conditions: Bos taurus; in short: as §4
Bos taurus [9] = species: Bos taurus; test: Inhibition of ERK1/2 phosphorylation in BAEC at 200 uM after 24 hrs by Western blot; in short: as §4
BAEC [10] = test: Inhibition of cyclin D1 expression in BAEC at 100 uM after 24 hrs by Western blot; format: functional, cell-based; conditions: Bos taurus; in short: as §4
BAEC [11] = test: Inhibition of cyclin D1 expression in BAEC at 200 uM after 24 hrs by Western blot; format: functional, cell-based; conditions: Bos taurus; in short: as §4
[12] = Cell cycle arrest in BAEC assessed as accumulation at G2/M phase at 200 uM after 24 hrs by flow cytometer relative to control; format: functional, cell-based; conditions: Bos taurus
In short: (§5)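 BAECs were seeded overnight in RPMI 1640 with 10% FBS, then exposed to compound for 24 h with a DMSO control. Cells were trypsinised, washed in DPBS and fixed in 70% ethanol at −20 °C for at least 2 h. They were treated with 200 µg/ml RNase A at 25 °C for 30 min, then stained with 50 µg/ml propidium iodide at 4 °C for 30 min. DNA content of 10,000 nuclei was read by flow cytometry, and G0/G1, S and G2/M percentages were derived. Each experiment was run at least twice.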

BAEC [13] = test: Effect on cell cycle of BAEC assessed as induction of G1 phase arrest at 200 uM after 24 hrs by flow cytometer relative to control; format: functional, cell-based; conditions: Bos taurus; in short: as §5
BAEC [14] = test: Inhibition of angiogenesis in BAEC assessed as inhibition of endothelial tube formation at 0.1 mM after 24 hrs; format: functional; conditions: Bos taurus; in short: as §1
BAEC [15] = test: Inhibition of ERK1/2 levels in BAEC at 200 uM after 24 hrs by Western blot; format: functional, cell-based; conditions: Bos taurus; in short: as §4
[16] = Cell cycle arrest in BAEC assessed as accumulation at S phase at 200 uM after 24 hrs by flow cytometer relative to control; format: functional, cell-based; conditions: Bos taurus; in short: as §5
[17] = Cell cycle arrest in BAEC assessed as accumulation at G0/G1 phase at 200 uM after 24 hrs by flow cytometer relative to control; format: functional, cell-based; conditions: Bos taurus; in short: as §5
[18] = test system: Geobacillus stearothermophilus; test: as §2

SMILES | IC50 [2] | Activity (BAEC [3]) | Activity (BAEC [4]) | Activity (BAEC [1]) | also measured
OC[C@@H]1[C@@H](O)[C@H](O)[C@@H](O)CN1CCCCCCOc1cccc(-c2cnn[nH]2)c1 | 2410 nM | Active | inactive | inactive | 
OC[C@@H]1[C@@H](O)[C@H](O)[C@@H](O)CN1CCCCOc1cccc(-c2cnn[nH]2)c1 | 6070 nM | Active | inactive | inactive | 
COc1cccc(-c2cnn[nH]2)c1 |  |  |  | inactive | Activity [18]: inactive

The next lines start with results.

IC50 [2] | Activity (BAEC [3]) | Activity (BAEC [4]) | SMILES | Activity (BAEC [1]) | also measured
1670 nM | Active | inactive | OC[C@H]1NC[C@H](O)[C@@H](O)[C@@H]1O [DUVOGLUSTAT] | inactive | Activity [5]: Not Active
1150 nM | Active | inactive | OC[C@@H]1[C@@H](O)[C@H](O)[C@@H](O)CN1CCCCCCCCOc1cccc(-c2cnn[nH]2)c1 | Active | Activity (Bos taurus [6]): inactive; Activity (BAEC [7]): Active; Activity (BAEC [8]): inactive; Activity (Bos taurus [9]): inactive; Activity (BAEC [10]): Active; Activity (BAEC [11]): Active; Activity [12]: 6.2%; Activity (BAEC [13]): Active; Activity (BAEC [14]): inactive; Activity (BAEC [15]): inactive; Activity [16]: 3.9%; Activity [17]: 87.6%

Source: ChEMBL document CHEMBL1150427, “Hybrids of 1-deoxynojirimycin and aryl-1,2,3-triazoles and biological studies related to angiogenesis” (Bioorg Med Chem, 2008)
